Data reported in ChEMBL document CHEMBL3259712, “New 5-unsubstituted dihydropyridines with improved CaV1.3 selectivity as potential neuroprotective agents against ischemic injury” (J Med Chem, 2014).
The source made the active and inactive calls. No cut-off for these calls is given here.

How the values were obtained:
SH-SY5Y [1] = test: Neuroprotective activity against K+ induced Ca2+ overload in human SH-SY5Y cells assessed as protection at 5 uM after 24 hrs by MTT assay relative to control; type: functional
In short: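 SH-SY5Y cells, 1 × 10⁵/well, 1% FBS medium, up to 13 passages. Compound diluted from 10⁻² M DMSO stock to 5 μM and co-incubated 24 h with 70 mM K⁺ (hypertonic); DMSO-only controls. MTT at 5 mg/mL for 2 h at 37 °C, read at 540 nm. % protection computed against basal as 100% survival and normalized to K⁺ toxicity; at least five cultures in triplicate.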

SH-SY5Y [2] = test: Neuroprotective activity against rotenone-oligomycin A-induced oxidative stress in human SH-SY5Y cells assessed as survival at 5 uM co-incubated rot/oligo for 24 hrs by MTT assay (Rvb =65.6 +/- 1.3%); type: functional; settings: read-out: Survival
SH-SY5Y [3] = test: Neuroprotective activity against rotenone-oligomycin A-induced oxidative stress in human SH-SY5Y cells assessed as protection at 5 uM co-incubated rot/oligo for 24 hrs by MTT assay relative to control; type: functional
In short: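 SH-SY5Y cells in 1% FBS medium co-incubated 24 h with compound and rotenone/oligomycin A (30/10 μM). Melatonin 0.3 μM was the positive control, and compounds were used at 5 μM. Viability by MTT reduction at 540 nm. % protection computed against basal as 100% and normalized to rot/olig toxicity; five to seven cultures in triplicate.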

[4] = molecular target: Voltage-dependent L-type calcium channel subunit alpha-1D (Homo sapiens, UniProt Q01668); test: Inhibition of human Cav1.3 channel in human SH-SY5Y cells assessed as 70 mM K+ induced calcium elevation compound treated 15 mins before stimulus by Fluo-4/AM assay; type: cell-based
In short: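 SH-SY5Y cells grown 2 days, loaded with 10 μM Fluo-4/AM for 1 h at 37 °C in serum-free medium, washed with Krebs-HEPES and held 15 min at room temperature. Compound applied 15 min before 70 mM KCl.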

SH-SY5Y [5] = test: Neuroprotective activity against K+ induced Ca2+ overload in human SH-SY5Y cells assessed as survival at 5 uM after 24 hrs by MTT assay (reference value: 52.1 +/- 3.5%); type: functional; settings: read-out: Survival
SH-SY5Y [6] = test: Neuroprotective activity against rotenone-oligomycin A-induced oxidative stress in human SH-SY5Y cells assessed as survival incubated with rot/oligo for 8 hrs followed by treated with compound at 5 uM for 16 hrs by MTT assay (Rvb =70.6 +/- 1.8%); type: functional; settings: read-out: Survival
In short: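 SH-SY5Y cells cultured 24 h, then exposed to rotenone/oligomycin A (30/10 μM) for 8 h at 37 °C. Stressor removed; compound in 1% FBS medium added for 16 h. DMSO-only control. MTT reduction (5 mg/mL, 2 h, 37 °C; OD 540 nm). Survival relative to untreated basal; mean ± SEM of five to seven cultures in triplicate.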

SH-SY5Y [7] = test: Neuroprotective activity against rotenone-oligomycin A-induced oxidative stress in human SH-SY5Y cells assessed as protection incubated with rot/oligo for 8 hrs followed by treated with compound at 5 uM for 16 hrs by MTT assay relative to control; type: functional
In short: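 SH-SY5Y cells cultured 24 h, then exposed to rotenone/oligomycin A (30/10 μM) for 8 h at 37 °C. Stressor was removed and cells incubated 16 h with compound in 1% FBS medium. Melatonin 0.3 μM was the positive control, and compounds were used at 5 μM. Viability by MTT; % protection against basal as 100%, normalized to rot/olig toxicity; five to seven cultures in triplicate.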

[8] = molecular target: Voltage-dependent L-type calcium channel subunit alpha-1C (Rattus norvegicus, UniProt P22002); test: Inhibition of rat Cav1.2 channel in rat mesenteric artery assessed as relaxation of 70 mM K+ induced contraction; type: tissue-based; settings: for inhibition (INH): rat
In short: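 Third-order mesenteric artery segments (2 mm) from 6-month-old Wistar Kyoto rats on a wire myograph, isometric tension, Krebs−Henseleit at 37 °C, pH 7.4. Segments equilibrated, stretched to optimal diameter, tested with 120 mM KCl, endothelium checked with 10 μM acetylcholine.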

[9] = Selectivity ratio of IC50 for human Cav1.3 channel to IC50 for rat Cav1.2 channel
Hippocampus = test: Neuroprotective activity against oxygen-glucose deprivation induced-oxidative stress in rat hippocampal slices assessed as maximum protection treated at 10 uM during 120 mins of reoxygenation period by MTT assay (Rvb =40%); type: functional
In short: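 Transverse hippocampal slices ([…] as printed) from adult male Sprague−Dawley rats (275−325 g). After 30 min stabilization, 15 min OGD at 37 °C in glucose-free Krebs (2-deoxyglucose) under 95% N₂/5% CO₂, then 120 min reoxygenation in oxygenated Krebs with compound (1, 3, 10 μM) present. MTT at 0.5 mg/mL for 30 min at 37 °C; control slices set as 100%; five experiments.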

SH-SY5Y [10] = test: Neuroprotective activity against K+ induced Ca2+ overload in human SH-SY5Y cells assessed as survival at 0.3 uM after 24 hrs by MTT assay (reference value: 52.1 +/- 3.5%); type: functional; settings: read-out: Survival
SH-SY5Y [11] = test: Neuroprotective activity against K+ induced Ca2+ overload in human SH-SY5Y cells assessed as protection at 0.3 uM after 24 hrs by MTT assay relative to control; type: functional

Sequence of Voltage-dependent L-type calcium channel subunit alpha-1D (Q01668 whole entry): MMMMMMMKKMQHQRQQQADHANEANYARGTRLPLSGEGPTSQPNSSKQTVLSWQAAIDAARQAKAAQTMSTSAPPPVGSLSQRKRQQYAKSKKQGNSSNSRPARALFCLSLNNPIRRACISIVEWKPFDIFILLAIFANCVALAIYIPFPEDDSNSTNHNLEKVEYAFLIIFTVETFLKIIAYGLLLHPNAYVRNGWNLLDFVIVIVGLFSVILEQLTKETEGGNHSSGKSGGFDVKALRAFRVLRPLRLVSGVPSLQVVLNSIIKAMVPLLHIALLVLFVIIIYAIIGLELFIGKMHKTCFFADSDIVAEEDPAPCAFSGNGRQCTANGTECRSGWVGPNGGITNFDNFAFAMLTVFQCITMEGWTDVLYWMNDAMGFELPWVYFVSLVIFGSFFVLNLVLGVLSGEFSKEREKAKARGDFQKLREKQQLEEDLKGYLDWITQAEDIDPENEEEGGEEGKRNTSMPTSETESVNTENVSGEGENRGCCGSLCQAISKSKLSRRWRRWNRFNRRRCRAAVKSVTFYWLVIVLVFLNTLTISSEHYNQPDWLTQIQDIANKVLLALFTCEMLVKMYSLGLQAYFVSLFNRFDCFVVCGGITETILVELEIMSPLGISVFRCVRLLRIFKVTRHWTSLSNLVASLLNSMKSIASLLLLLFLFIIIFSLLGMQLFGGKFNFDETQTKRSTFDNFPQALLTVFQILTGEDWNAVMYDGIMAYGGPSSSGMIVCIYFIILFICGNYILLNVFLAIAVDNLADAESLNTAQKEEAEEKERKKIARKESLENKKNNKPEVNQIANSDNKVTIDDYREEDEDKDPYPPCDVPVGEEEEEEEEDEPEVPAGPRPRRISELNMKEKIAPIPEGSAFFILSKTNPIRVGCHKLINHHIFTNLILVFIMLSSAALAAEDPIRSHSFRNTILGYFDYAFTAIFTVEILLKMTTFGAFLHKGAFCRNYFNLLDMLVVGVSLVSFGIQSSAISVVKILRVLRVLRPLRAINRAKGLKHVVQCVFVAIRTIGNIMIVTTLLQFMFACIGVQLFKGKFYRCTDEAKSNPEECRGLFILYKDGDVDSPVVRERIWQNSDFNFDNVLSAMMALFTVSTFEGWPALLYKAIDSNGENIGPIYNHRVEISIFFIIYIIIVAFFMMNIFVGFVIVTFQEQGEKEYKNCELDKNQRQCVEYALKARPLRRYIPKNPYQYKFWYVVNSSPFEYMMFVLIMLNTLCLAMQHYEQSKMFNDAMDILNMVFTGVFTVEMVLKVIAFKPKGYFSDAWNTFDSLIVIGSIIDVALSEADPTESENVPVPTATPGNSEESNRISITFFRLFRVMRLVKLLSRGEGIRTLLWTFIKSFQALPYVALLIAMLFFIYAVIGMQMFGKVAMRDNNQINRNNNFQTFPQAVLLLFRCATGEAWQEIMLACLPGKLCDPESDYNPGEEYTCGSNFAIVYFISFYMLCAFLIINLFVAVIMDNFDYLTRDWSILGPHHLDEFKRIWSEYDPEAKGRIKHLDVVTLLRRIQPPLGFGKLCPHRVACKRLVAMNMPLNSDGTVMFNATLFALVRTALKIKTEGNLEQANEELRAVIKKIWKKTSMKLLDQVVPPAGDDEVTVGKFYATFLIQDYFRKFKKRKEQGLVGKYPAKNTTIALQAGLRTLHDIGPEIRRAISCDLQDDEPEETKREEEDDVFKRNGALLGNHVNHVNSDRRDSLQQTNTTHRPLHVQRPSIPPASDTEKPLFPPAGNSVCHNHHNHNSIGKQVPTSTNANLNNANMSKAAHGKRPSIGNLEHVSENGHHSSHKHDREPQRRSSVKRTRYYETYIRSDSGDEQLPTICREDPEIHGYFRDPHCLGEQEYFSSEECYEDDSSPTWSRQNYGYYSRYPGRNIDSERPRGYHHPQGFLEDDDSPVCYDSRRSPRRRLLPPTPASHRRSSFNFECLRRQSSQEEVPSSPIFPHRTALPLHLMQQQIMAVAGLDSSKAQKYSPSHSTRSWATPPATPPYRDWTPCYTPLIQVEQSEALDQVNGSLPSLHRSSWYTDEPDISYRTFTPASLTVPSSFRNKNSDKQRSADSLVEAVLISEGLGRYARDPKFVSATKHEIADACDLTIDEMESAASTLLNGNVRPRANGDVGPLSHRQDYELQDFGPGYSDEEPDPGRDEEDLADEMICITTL
Sequence of Voltage-dependent L-type calcium channel subunit alpha-1C (P22002 whole entry): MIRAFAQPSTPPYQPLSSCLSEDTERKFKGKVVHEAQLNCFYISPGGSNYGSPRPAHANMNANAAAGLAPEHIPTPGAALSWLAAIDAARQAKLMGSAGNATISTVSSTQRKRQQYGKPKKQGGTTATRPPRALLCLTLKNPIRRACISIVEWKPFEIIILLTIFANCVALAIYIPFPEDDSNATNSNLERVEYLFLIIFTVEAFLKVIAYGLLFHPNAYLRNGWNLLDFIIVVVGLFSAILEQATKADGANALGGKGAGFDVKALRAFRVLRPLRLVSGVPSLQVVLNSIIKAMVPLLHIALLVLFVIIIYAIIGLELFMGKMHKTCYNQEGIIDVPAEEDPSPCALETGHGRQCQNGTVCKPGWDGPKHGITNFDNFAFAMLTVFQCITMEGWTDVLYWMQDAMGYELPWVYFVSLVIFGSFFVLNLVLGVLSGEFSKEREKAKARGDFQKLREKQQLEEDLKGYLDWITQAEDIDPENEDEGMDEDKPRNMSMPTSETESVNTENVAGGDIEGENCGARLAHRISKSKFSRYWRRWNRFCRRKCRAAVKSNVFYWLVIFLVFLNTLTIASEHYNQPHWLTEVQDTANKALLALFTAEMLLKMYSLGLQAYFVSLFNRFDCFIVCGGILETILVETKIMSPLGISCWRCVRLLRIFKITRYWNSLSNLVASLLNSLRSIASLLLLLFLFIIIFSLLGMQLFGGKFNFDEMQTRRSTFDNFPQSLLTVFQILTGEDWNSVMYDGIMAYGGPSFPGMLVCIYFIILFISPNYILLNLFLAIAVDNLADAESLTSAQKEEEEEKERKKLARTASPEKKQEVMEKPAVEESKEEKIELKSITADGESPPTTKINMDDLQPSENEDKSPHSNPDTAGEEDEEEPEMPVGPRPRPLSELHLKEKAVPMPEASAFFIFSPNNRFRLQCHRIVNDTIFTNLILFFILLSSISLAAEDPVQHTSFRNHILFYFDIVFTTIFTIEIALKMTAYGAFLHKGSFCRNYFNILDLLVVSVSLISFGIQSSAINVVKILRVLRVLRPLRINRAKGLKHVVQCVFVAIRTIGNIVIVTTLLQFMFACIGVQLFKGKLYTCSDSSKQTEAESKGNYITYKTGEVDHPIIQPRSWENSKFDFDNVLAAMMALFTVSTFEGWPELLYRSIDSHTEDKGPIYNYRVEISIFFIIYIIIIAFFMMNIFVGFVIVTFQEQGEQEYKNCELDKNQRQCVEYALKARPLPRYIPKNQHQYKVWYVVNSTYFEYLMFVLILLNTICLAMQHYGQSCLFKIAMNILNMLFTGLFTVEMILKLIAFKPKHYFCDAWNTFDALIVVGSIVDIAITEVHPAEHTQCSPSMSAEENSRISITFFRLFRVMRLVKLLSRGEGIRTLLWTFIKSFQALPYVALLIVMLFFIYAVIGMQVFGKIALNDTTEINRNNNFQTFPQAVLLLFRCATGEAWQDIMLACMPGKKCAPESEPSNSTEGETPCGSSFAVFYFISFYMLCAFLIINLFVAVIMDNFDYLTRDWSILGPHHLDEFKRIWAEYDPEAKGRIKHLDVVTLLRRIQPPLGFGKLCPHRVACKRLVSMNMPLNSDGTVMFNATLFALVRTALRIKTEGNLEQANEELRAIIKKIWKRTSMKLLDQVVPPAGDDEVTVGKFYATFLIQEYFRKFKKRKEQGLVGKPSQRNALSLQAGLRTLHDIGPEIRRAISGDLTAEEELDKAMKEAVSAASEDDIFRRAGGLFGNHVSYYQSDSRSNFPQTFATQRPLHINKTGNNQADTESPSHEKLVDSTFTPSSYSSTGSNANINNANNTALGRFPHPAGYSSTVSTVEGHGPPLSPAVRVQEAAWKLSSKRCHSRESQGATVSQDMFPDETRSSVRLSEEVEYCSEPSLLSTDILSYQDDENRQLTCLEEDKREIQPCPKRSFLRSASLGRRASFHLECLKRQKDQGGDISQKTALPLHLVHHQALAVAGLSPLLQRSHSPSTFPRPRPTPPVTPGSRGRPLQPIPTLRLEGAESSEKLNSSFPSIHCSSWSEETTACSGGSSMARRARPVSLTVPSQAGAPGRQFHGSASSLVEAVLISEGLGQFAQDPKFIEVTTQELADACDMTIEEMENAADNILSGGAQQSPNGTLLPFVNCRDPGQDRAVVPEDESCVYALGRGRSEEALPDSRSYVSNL

Row | Compound | Activity (SH-SY5Y [1]) [%] | viability at 5 µM (SH-SY5Y [2]) [%] | Activity (SH-SY5Y [3]) [%] | IC50 [4] [µM] | viability at 5 µM (SH-SY5Y [5]) [%] | viability at 5 µM (SH-SY5Y [6]) [%] | Activity (SH-SY5Y [7]) [%] | inhibition [4] [%] | inhibition (INH) [8] | IC50 [8] [µM] | Ratio IC50 [9] | Activity (Hippocampus) | viability at 0.3 µM (SH-SY5Y [10]) [%] | Activity (SH-SY5Y [11]) [%]
1 | CCOC(=O)C1=C(CC)NC(c2ccccc2)=CC1c1ccccc1 (stereo not given) | 31.4 | 77.4 | 32.8 | 12.8 | 67.3 | – | – | – | – | – | – | – | – | –
2 | CCOC(=O)C1=C(C)NC(c2ccc(Cl)cc2)=CC1c1ccccc1 (stereo not given) | 36.6 | 82.7 | 46.2 | 9.3 | 69.4 | – | – | – | – | – | – | – | – | –
3 | CCCC1=C(C(=O)OCC)C(c2ccccc2)C=C(c2ccccc2)N1 (stereo not given) | 23.3 | 80.5 | 42.9 | 9.9 | 65.4 | 80.6 | 34.8 | – | – | – | – | – | – | –
4 | CCOC(=O)C1=C(C)NC(c2ccc(Cl)cc2)=CC1c1cccc(OC)c1 (stereo not given) | 40.1 | 81.9 | 47.8 | 15.1 | 72.7 | 76.6 | 20.5 | 48 | – | – | – | – | – | –
5 | CC1=C(C(=O)SC(C)(C)C)C(c2ccccc2)C=C(c2ccccc2)N1 (stereo not given) | 34.1 | 79.5 | 39.6 | 95.8 | 68 | – | – | – | Dose-dependent effect | – | – | – | – | –
6 | CCOC(=O)C1=C(C)NC(c2ccc(C)cc2)=CC1c1cccs1 (stereo not given) | 50.7 | 81.9 | 45.3 | 14.9 | 75.6 | 77.5 | 25.6 | 36 | – | – | – | – | – | –
7 | CC1(C)CC(=O)C2=C(C1)NC(c1ccccc1)=CC2c1ccccc1 (stereo not given) | 21.4 | 74.6 | 26.9 | 2.8 | 64 | – | – | 79 | Dose-dependent effect | 0.34 | 8.3 | – | – | –
8 | CC1=C(C(=O)SC(C)(C)C)C(c2ccc(C)cc2)C=C(c2ccccc2)N1 (stereo not given) | 30.4 | 83.3 | 49.4 | 56.2 | 67.4 | 83.4 | 43.3 | – | – | – | – | – | – | –
9 | O=C1CCCC2=C1C(c1ccccc1)C=C(c1ccccc1)N2 (stereo not given) | 28.2 | 80.3 | 39.8 | 24 | 66.4 | – | – | – | – | – | – | – | – | –
10 | C=CCOC(=O)C1=C(C)NC(c2ccc(Cl)cc2)=CC1c1ccccc1 (stereo not given) | 29.8 | 79.7 | 41.5 | 18.5 | 68.7 | 84.3 | 44.1 | – | Dose-dependent effect | – | – | – | – | –
11 | CC1=C(C(=O)SC(C)(C)C)C(/C(C)=C/c2ccccc2)C=C(c2ccccc2)N1 (stereo not given) | 35.3 | 83.7 | 52.4 | 63.1 | 69 | 86.2 | 52.2 | – | Dose-dependent effect | 20.3 | 3.1 | 45% | – | –
12 | CCOC(=O)C1=C(C)NC(c2ccccc2)=CC1c1ccc(C)cc1 (stereo not given) | 39.8 | 83.5 | 53.3 | 20.6 | 72.3 | 88 | 60.1 | 43 | Dose-dependent effect | 10.6 | 1.9 | 45% | – | –
13 | CCOC(=O)C1=C(C)NC(c2ccc(C)cc2)=CC1c1ccccc1[N+](=O)[O-] (stereo not given) | 22.1 | 69.9 | 11.7 | 44.1 | 62.9 | – | – | – | – | – | – | – | – | –
14 | COc1ccc(C2C=C(c3ccccc3)NC(C)=C2C(=O)SC(C)(C)C)cc1 (stereo not given) | 31.3 | 82.3 | 45.7 | 26.8 | 66.7 | 81.8 | 38.6 | – | Dose-dependent effect | – | – | – | – | –
15 | CCOC(=O)C1=C(C)NC(c2ccccc2)=CC1c1ccc(OC)cc1 (stereo not given) | 34.1 | 81.3 | 46.2 | 29.8 | 69.4 | 83.5 | 42 | – | Dose-dependent effect | – | – | – | – | –
16 | CCOC(=O)C1=C(C)NC(c2ccccc2)=CC1c1ccc([N+](=O)[O-])cc1 (stereo not given) | 23.5 | 64.6 | – | 12.2 | 64.6 | – | – | – | – | – | – | – | – | –
17 | CCOC(=O)C1=C(C)NC(c2ccc(Cl)cc2)=CC1c1ccccc1[N+](=O)[O-] (stereo not given) | 13.7 | 60 | – | 57.1 | 59.3 | – | – | – | – | – | – | – | – | –
18 | CCOC(=O)C1=C(C)NC(c2ccco2)=CC1c1ccc(C)cc1 (stereo not given) | 32 | 78 | 36.6 | 55.5 | 68.5 | 79.9 | 33.2 | – | Dose-dependent effect | – | – | – | – | –
19 | CC1=C(C(=O)SC(C)(C)C)C(c2ccc(C)cc2)C=C(c2ccc(C)cc2)N1 (stereo not given) | 36.2 | 79.9 | 36.2 | > 100 | 69.9 | – | – | – | – | – | – | – | – | –
20 | CC(=O)C1=C(C)NC(c2ccccc2)=CC1c1ccccc1 (stereo not given) | 32.5 | 87.3 | 61.9 | 27.1 | 67.4 | 76.7 | 21.7 | – | Dose-dependent effect | – | – | – | – | –
21 | CCOC(=O)C1=C(C)NC(c2ccc(Cl)cc2)=CC1c1ccc(Cl)cc1 (stereo not given) | 24.8 | 69.9 | 11.9 | 28.4 | 65.1 | – | – | – | Dose-dependent effect | – | – | – | – | –
22 | CC1=C(C(=O)SC(C)(C)C)C(c2ccc(Br)cc2)C=C(c2ccc(C)cc2)N1 (stereo not given) | 34.5 | 85.7 | 57.9 | 59.6 | 67.2 | 74.2 | 12.3 | – | Dose-dependent effect | – | – | – | – | –
23 | COC(=O)C1=C(C)NC(C)=C(C(=O)OC)C1c1ccccc1[N+](=O)[O-] [NIFEDIPINE] | 20 | 78.4 | 29.3 | – | 62.9 | 73.8 | 11.7 | – | Dose-dependent effect | – | – | inactive | 58.7 | 15.8
24 | CCOC(=O)C1=C(C)NC(c2ccccc2)=CC1c1ccccc1 (stereo not given) | 34.6 | 78.4 | 32.5 | 18.7 | 67.6 | – | – | – | – | – | – | – | – | –
